Diaphorase act – counter-screen for diaphorase-based assays: diaphorase activators and chemical reducers | Diaphorase/resazurin coupled assay, resorufin fluorescence, 16 min; active compounds read high; 1 = vehicle wells, 0 = NADH-free wells | activation factor at 20 µM | actives 0.005% (n = 190,000) | AID 1229;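 active means diaphorase activity raised at least twofold by the compound at 20 µM; inactive means activation factor below 2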
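Test system: Clostridium kluyveri diaphorase, purified enzyme. Buffer or medium: 50 mM HEPES pH 7.4 buffer plus MgCl2 and Tween 20. Also added: 0.114 mM NADH and 0.1 mM resazurin, final amounts. Dosing: compound 20 µM once, DMSO 1%. Schedule: 16 min enzyme reaction, ambient temperature. Detection: fluorescence of resorufin, 544 nm excitation, 590 nm emission.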
PfGluPho inh – PfG6PD (Plasmodium falciparum) enzyme inhibition; actives 0.78% (n = 350,000); inhibition, % at 20 µM; AID 504690; PfGluPho enzyme, NADPH resazurin-diaphorase fluorescence;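 active means inhibition reaching at least a set limit at 20 µM in the primary screen, cut at about 59% in these data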;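 further: 0% = DMSO wells with substrate and 100% = DMSO wells lacking glucose-6-phosphate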
DTT redox prof – compounds producing H2O2 with reducing agent – biochemical, NIH compound library profiling, artefact control for MLSCN library redox annotation, primary screen; DTT-dependent redox cycling H2O2, phenol red/HRP absorbance; 100% = 100 µM peroxide control, 0% = buffer; activation, % at 10 µM; actives 0.03% (n = 200,000);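 active means activation of at least 50% relative to the plate's high and low controls in the primary single-dose screen; inactive means activation below 50%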;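 further: compound incubated with DTT at 0.8 mM final as the reducing agent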
G6PDH CS – counter-screen for G6PDH assay hits: L. mesenteroides G6PDH inhibition; Purified L. mesenteroides G6PDH, diaphorase/resazurin coupled fluorescence, 45 min; inhibition, % at 5 µM; actives 0.12% (n = 200,000)
L major viab – reduces viability of Leishmania major promastigotes | resazurin fluorescence viability | inhibition, % at 10 µM | actives 9% (n = 200,000);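 further: promastigotes grown with compound for 44 hours at 28 °C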
Diaph inh CS – inhibits diaphorase or chemically oxidizes, flagging diaphorase assay artifacts; actives 0.69% (n = 190,000); AID 1217; diaphorase resazurin-to-resorufin fluorescence, NADH, 16 min; bacterial (C. kluyveri) enzyme, not human; inhibition, % at 20 µM;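 active means primary screen inhibition at 20 µM above a set limit, cut at about 50% in these data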;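 further: plate controls were DMSO with full reaction for no effect and wells lacking NADH for full effect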
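Assay system: diaphorase enzyme from Clostridium kluyveri; Input: enzyme working solution with 0.14 U/mL diaphorase; Timing: 16 min at room temperature; Technique: resorufin fluorescence, excitation 544 nm, emission 590 nm; Benchmarks: positive control minus NADH, DMSO neutral control.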
* marks the source's active call; other numbers are inactive results; · = no result given. This excerpt belongs to a sample that is enriched for hits. Unless noted, no stated cut-off is given here; in the data, active means inhibition above about 50%; inactive means the rest.

SMILES	Diaphorase act	PfGluPho inh	DTT redox prof	G6PDH CS	L major viab	Diaph inh CS
COc1ccc(NC(=O)CSc2nc3ccccc3c(=O)n2CCCN2CCCCC2)c(OC)c1	1	-6	0	5	100*	-4
COc1ccc(-c2csc(Nc3ncccc3C)n2)cc1OC	0.8	13	0	4	31	16
Cc1ccc(-c2ccc(C3C(C#N)=C(N)Oc4n[nH]c(C)c43)o2)cc1 (centres undefined)	1.1	-10	2	7	101*	-8
CC(C)Cn1c(SCc2nc3ccccc3c(=O)[nH]2)nc2ccccc2c1=O	1	-4	1	6	7	-1
O=C(NNc1ccccc1)c1ccccc1	·	4	·	·	·	·
CCOC(=O)c1sc(NC(=O)c2cc3c(C)nn(-c4ccccc4)c3s2)nc1C	0.9	·	·	8	·	10
C=CC(=O)Nc1cccc(Oc2ccnc(Nc3ccc(N4CCN(C)CC4)cc3)n2)c1	·	36	·	·	·	·
CN=c1scc(-c2ccccc2F)n1/N=C/c1ccc(O)c(O)c1O	0.3	40	0	5	-5	68*
O=c1cc(-c2ccc(Cl)cc2)[nH][nH]1	0.9	8	2	-5	-6	15
CN(C1=C(N2CCOCC2)C(=O)c2ccccc2C1=O)c1ccccc1	1	-8	1	18	59*	0
COc1ccc(-c2onc(C)c2-c2cnn(-c3ccccc3)c2)c(O)c1C	0.8	-10	-1	-3	84*	16
COc1ccc(-n2nnnc2SCC(=O)Nc2ccccc2N2CCOCC2)cc1	0.9	-3	0	7	99*	10
COc1cccc(CNC(=O)C(CCSC)NS(=O)(=O)c2ccc3c(c2)oc(=O)n3C)c1 (centres undefined)	0.8	-8	3	-14	-1	24
CCc1ccccc1NC(=O)c1ccc(NCCc2ccccc2)c([N+](=O)[O-])c1	0.9	1	1	-21	67*	11
CSc1ccc(S(=O)(=O)NC2CC2)cc1	·	-3	·	·	·	·
Cc1cccc(/C=C(\c2nc3ccccc3[nH]2)S(=O)(=O)c2ccccc2)c1	0.8	-7	0	-1	100*	17
Cn1cc(Br)c(C(=O)Nc2sc3c(c2C(N)=O)CCCC3)n1	·	35	·	·	·	·
COc1ccc(C2(NC(C)=O)CCN(Cc3cccnc3)CC2)cc1	·	8	·	·	·	·
CCOc1ccc(S(=O)(=O)N(CC(=O)NC2CCCCC2C)Cc2ccco2)cc1 (centres undefined)	0.9	-9	-1	14	87*	11
COc1ccc(OC)c(NC(=O)CC2SC(=Nc3ccccc3)N(CCc3ccccn3)C2=O)c1 (centres undefined)	0.8	8	0	-12	55*	22
O=C1CCN(Cc2ccc(Br)cc2)CCN1[C@H](CO)Cc1ccccc1	·	3	·	·	·	·
Cc1cc(=O)oc2cc(OCC(=O)N3CCCC3)ccc12	·	1	·	·	·	·
CCOc1ccc(S(=O)(=O)N2CCCC(C(=O)NC3CC3)C2)cc1Cl (centres undefined)	·	-1	·	·	·	·
O=C(COc1ccc(S(=O)(=O)NC2CCCCC2)cc1Cl)NCc1ccc2c(c1)OCO2	0.7	16	0	6	73*	29
CC1Nc2nc(NC(=O)C(C)(C)C)[nH]c(=O)c2N(C)C1C (centres undefined)	0.9	-10	0	1	16	8
SMILES	Diaphorase act	PfGluPho inh	DTT redox prof	G6PDH CS	L major viab	Diaph inh CS
Fc1ccc(C2c3cccn3CCN2C(=S)Nc2cccc(Br)c2)cc1 (centres undefined)	1	19	-1	4	41	2
O=c1c2c3c(sc2nc(NCCO)n1-c1ccccc1)CCCC3	·	-1	·	·	·	·
CN(C)c1ccc(/C=N/n2c(-c3cccnc3)n[nH]c2=S)cc1	0.3	38	0	7	7	72*
CC1CC1C(=O)Nc1ccc(-c2ccccc2)cc1 (centres undefined)	1.1	30	1	7	51*	-10
COc1ccc(-c2cc(N)n(S(=O)(=O)c3ccc(F)cc3)n2)cc1OC	0.8	-1	-1	10	51*	22
COc1c(/C=N/Nc2ccc([N+](=O)[O-])cc2[N+](=O)[O-])c(C)nn1-c1ccccc1	0.9	7	4	3	1	11
O=C(NCC1CCCCC1)c1cccc(Br)c1	·	-8	·	·	·	·
CCN1C(=O)[C@H]2[C@@H](c3ccc(C)cc3)N3C(=O)N(c4ccc(OC)cc4)C(=O)[C@@]3(CC)[C@H]2C1=O	·	16	·	·	·	·
CN=C(Nc1ccc(Br)cc1)SC1CC(=O)N(c2ccc(OC)cc2)C1=O (centres undefined)	0.7	-2	0	9	0	33
O=C(Nc1ccc2oc(-c3ccccc3Cl)nc2c1)c1ncn[nH]1	1	-12	-1	-47	94*	-4
COc1cc(/C=N/NC(=O)c2c(-c3c(Cl)cccc3Cl)noc2C)ccc1OCC(N)=O	·	-1	·	·	·	·
Cc1ccc(SCCNS(=O)(=O)c2ccc(F)cc2)cc1	0.7	14	3	-23	53*	27
COc1ccc(NS(=O)(=O)c2ccc3c(c2)N(C(C)=O)CCO3)c(OC)c1	·	0	·	·	·	·
O=C(Nc1ccc(Cl)c([N+](=O)[O-])c1)C(Sc1ccccc1)c1ccccc1 (centres undefined)	0.8	12	0	22	35	19
CCN1C(=O)/C(=C\C(=O)c2cccs2)c2cc(Br)ccc21	0.8	30	-1	1	100*	20
COc1ccc(OC)c(/C=N/NC(=O)c2ccc(N(C)S(=O)(=O)c3ccccc3)cc2)c1	0.7	6	0	3	99*	28
COc1ccc(CC(=O)O/N=C(\N)Cc2cccc3ccccc23)cc1OC	0.8	7	1	-18	4	21
CN(C1CCCC1)C1CCN(C(=S)Nc2cc(F)cc(F)c2)CC1	0.8	4	1	3	77*	15
CC(=O)Nc1cc(NC(C)=O)cc(C(=O)NC(C)(C)C)c1	0.9	-11	-1	4	-5	13
O=C(Nc1ccccc1)c1ccc(NC2CCCCC2)c(S(=O)(=O)N2CCOCC2)c1	0.7	5	1	-4	61*	28
OC(COCc1cccs1)CN1CCN(c2cccc(Cl)c2)CC1 (centres undefined)	0.9	13	0	-4	99*	14
CCOC(=O)CSc1nc2c(sc3ccccc32)c(=O)n1CCCN1CCOCC1	0.7	5	8	-31	100*	30
Cc1cccc(N2CCN(C(=O)CCN3C(=S)NC(C)(C)CC3C)CC2)c1C (centres undefined)	0.8	6	1	-2	65*	16
CCCC(c1nnnn1Cc1ccc(F)cc1)N1CCN(C2CCCCC2)CC1 (centres undefined)	0.9	-11	0	-1	72*	8
c1ccc(CN2CCC(N3CCC(N4CCCCCC4)CC3)CC2)cc1	·	14	·	·	·	·
Cc1ccc2[nH]c3c(c2c1)CN(C(=O)CN1CCN(Cc2ccc4c(c2)OCO4)CC1)CC3	1.1	9	-1	7	95*	-6

From PubChem
